Experiment [1] can be described thus: inhibitors of TNFa-induced NFkB p65 translocation, primary screen, imaging, HUVEC, MLSMR starter and 10KST1 sets (AID 438;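 active = inhibition above 20% together with a positive visual image hit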;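 note: compound added about 3h40 before a 20 min TNFalpha stimulation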;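 for inhibition: signal is the nuclear over cytoplasmic p65 intensity ratio per well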). The settings on record: HUVEC TNFa-induced p65 nuclear translocation; cell count: measured here: nuclei count (cytotoxicity indicator), at 2.08 µM; inhibition: at 2 µM, stronger effect = higher value, 0% TNFa-plus-vehicle, 100% no-TNFa wells.
Experiment [2] in a line: reduction of polyQ htt aggregates in cells – imaging, exon1htt(103Q)mCFP cells, high-content imaging, primary screen (AID 483;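 active = visual image review flags a hit and inhibition of aggregation exceeds 20%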;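 note: compound exposure lasted 3 days before fixation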;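 for nuclei count: percent of the per-plate median nuclei count of sample wells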). Conditions: exon1htt(103Q)mCFP cell line, aggregate imaging, at 2 µM; inhibition of aggregation: stronger effect = higher value; nuclei count: measured here: cell count, toxicity.
A short description of experiment [3]: endothelial E-selectin expression blockers – imaging, HUVEC, immunofluorescence, MLSMR starter and 10KST1 sets, primary screen (AID 487;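 active = visually confirmed hit in the image check and inhibition above 20%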;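 for inhibition: signal is fraction of cell area covered by stained E-selectin grains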;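 for nuclei count: 100% = median nuclei count of all wells on the same plate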). The settings on record: HUVEC TNFalpha-induced E-selectin immunofluorescence imaging, at 2 µM; inhibition: stronger effect = higher value; nuclei count: measured here: cell number, toxicity.
In experiment [4] the target is Voltage-gated potassium channel subunit beta-2 (Rattus norvegicus) (UniProt P62483). As to the kind of experiment: inhibitors of rat Kvbeta2 reductase activity – biochemical, NADPH fluorescence, primary screen (AID 622).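 Note: slope of raw intensity against log time taken from 70 to 1610 s.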 Conditions: recombinant KvBeta, 4-cyanobenzaldehyde reduction, at 10 µM, stronger effect = higher value.
Experiment [5] shares this target. Description: enhancers of rat Kvbeta2 NADPH turnover – biochemical, NADPH fluorescence, primary screen (AID 623;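 active = NADPH fluorescence slope more negative than the mean of all samples by about 3 SD, 99.7% confidence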;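 note: fluorescence intensity change per second fitted from 20 to 320 s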). The settings on record: Recombinant KvBeta, NADPH fluorescence decrease slope, 10 min; at 10 µM; stronger effect = lower value.
Experiment [6] addresses Alpha-2C adrenergic receptor (Homo sapiens) (UniProt P18825). As to the kind of experiment: compounds altering alpha2C-coupled GIRK flux – cell-based, HEK293 alpha2C/GIRK1/2, thallium flux, primary screen (AID 624;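 active = fluorescence slope after compound addition differing from the mean of all screened samples at 99.7% confidence, in either direction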;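 note: slope of fluorescence ratio to pre-addition baseline per second over 15 to 24 s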). The settings on record: thallium flux BTC fluorescence, at 10 µM, actives lie on both sides.
A short description of experiment [7]: blockers of RIG-like receptor reporter activation – cell-based, Sendai virus stimulus, luciferase, 10K MLSCN set, TLR/RLR signaling modifier project, primary screen (AID 602276;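 active = inhibition at or above 50% at 10 µM; inactive = inhibition below 50%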;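 note: firefly luciferase from ISG56 promoter only with Renilla not read in this screen; 0% = Sendai virus plus DMSO and 100% = medium plus DMSO without virus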). Conditions: HEK293 RL24 IRF3 luciferase reporter, at 10 µM, stronger effect = higher value.
Experiment [8] is described as follows: TLR3 IRF3 reporter activation blockers – cell-based, poly I:C stimulus, luciferase, 10K MLSCN set, primary screen (AID 602277;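 active = inhibition of the reporter signal at or above 50%; inactive = inhibition below 50%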). Conditions: HEK293-TLR3 RL24 IRF3 luciferase reporter, at 10 µM, stronger effect = higher value.
Experiment [9] in a line: inhibitors of larval lipid processing in zebrafish, primary screen, whole organism, PED6 fluorescence, gall bladder and intestine (AID 686;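 active = a full or partial loss of lipid-probe fluorescence in the fish gall bladder, intestine or both, judged by eye; inactive = no fluorescence loss, or compound toxic to the fish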;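 note: signal comes from phospholipase A2 cleavage of quenched PED6 carried via bile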). Conditions: Zebrafish larvae PED6 lipid processing, fluorescence scoring; screened at 20 µM (by protocol). Summed up: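 Doses: 20 µM single dose. Test system: live zebrafish larvae aged 5-7 days, whole organism. Quantity: five larvae per well. Measured by: By-eye fluorescence microscopy. Reagent: ingested quenched lipid PED6 at 100 nM. Read-out: visual per-well fluorescence inhibition score. Times: overnight exposure of larvae to compound plus PED6.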

The source of these data is PubChem BioAssay.

Active and inactive are the calls of the source.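 Rule for the calls, unless noted: active = fluorescence slope higher than the sample average by over 3 SD (cut at about -0.22 in these data, passing the limit was not always enough); inactive = the rest.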

Alpha-2C adrenergic receptor (Homo sapiens), sequence (P18825 whole entry, looked up): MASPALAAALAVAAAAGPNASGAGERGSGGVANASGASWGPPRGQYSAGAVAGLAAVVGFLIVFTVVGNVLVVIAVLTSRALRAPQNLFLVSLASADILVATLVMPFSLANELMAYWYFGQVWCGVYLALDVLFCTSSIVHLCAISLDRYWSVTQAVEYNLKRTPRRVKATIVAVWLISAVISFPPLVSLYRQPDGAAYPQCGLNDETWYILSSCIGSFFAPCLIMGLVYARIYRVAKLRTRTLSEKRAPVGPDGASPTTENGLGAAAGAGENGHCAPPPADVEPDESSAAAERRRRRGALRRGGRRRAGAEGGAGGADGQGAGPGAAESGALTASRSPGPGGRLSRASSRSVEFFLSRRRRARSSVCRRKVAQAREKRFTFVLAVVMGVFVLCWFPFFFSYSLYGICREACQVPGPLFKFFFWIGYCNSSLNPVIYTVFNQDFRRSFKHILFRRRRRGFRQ
Voltage-gated potassium channel subunit beta-2 (Rattus norvegicus), sequence (P62483 whole entry, looked up): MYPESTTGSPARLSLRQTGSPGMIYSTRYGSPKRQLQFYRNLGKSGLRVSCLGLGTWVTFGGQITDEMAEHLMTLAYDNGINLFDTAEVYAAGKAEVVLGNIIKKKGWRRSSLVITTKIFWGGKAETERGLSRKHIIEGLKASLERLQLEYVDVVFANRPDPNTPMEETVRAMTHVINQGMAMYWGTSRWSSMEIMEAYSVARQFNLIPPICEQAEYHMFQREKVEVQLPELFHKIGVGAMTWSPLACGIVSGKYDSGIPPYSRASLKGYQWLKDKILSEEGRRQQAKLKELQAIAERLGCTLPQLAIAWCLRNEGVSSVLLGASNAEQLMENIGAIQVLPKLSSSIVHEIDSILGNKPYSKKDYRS

Turning to `COc1cc(OC)c(OC)cc1CN(C)CCc1ccccn1`, the cell count in experiment [1] amounted to 756. Moreover, the inhibition – broadly, the drop in the measured response relative to a control, in per cent – in experiment [1] is -17% (inactive); in [3], -114% (inactive); in experiment [7], 13.6% (inactive); in experiment [8], 37.3% (inactive). In experiment [2], the inhibition of aggregation is -20.8% (inactive). Besides, the nuclei count in [2] was found to be 115%; in experiment [3] it was 109%. In addition, the fluorescence slope in experiment [4] was -0.356 (inactive). The NADPH fluorescence slope in experiment [5] is -7.4e-05 (inactive). In addition, in [6], the slope was 0.00545 (inactive).

Take `Cc1nnc(NC(=O)CSc2nnc(-c3ccc(S(=O)(=O)N4CCCC4)cc3)n2C)s1`: in experiment [1], the cell count was found to be 575. Also, the inhibition in experiment [1] was -16.3% (inactive); in experiment [3], -21.6% (inactive); in experiment [7] it was 17.1% (inactive); in experiment [8] it was 17.7% (inactive). Further, in [2], the inhibition of aggregation was 14.6% (inactive). In addition, the values for the nuclei count in [2] and in experiment [3] were 85.9% and 91.4%, respectively. Besides, in experiment [4], the fluorescence slope was -0.495 (inactive). The NADPH fluorescence slope in experiment [5] was -2.2e-05 (inactive). In [6], the slope is 0.00452 (inactive).

With `CCOP(=O)(c1ccc(N(C)C)cc1)C(O)c1c(Cl)cccc1Cl` (stereo unspecified), the cell count in [1] is 220. The inhibition was -3.5% (inactive) in experiment [1], -64.5% (inactive) in experiment [3], 12.4% (inactive) in [7] and 19.2% (inactive) in [8]. Also, the inhibition of aggregation in experiment [2] is 20% (inactive). For the same molecule, the nuclei count in experiment [2] came out at 99.5%; in experiment [3] it was 96.2%. The fluorescence slope in experiment [4] is -0.521 (inactive). Also, the NADPH fluorescence slope in experiment [5] was -3.5e-05 (inactive). Besides, the slope in experiment [6] is 0.00411 (inactive).

Regarding `CC(=O)c1c(C)[nH]c(C(=O)OCc2nnc(-c3ccccc3)o2)c1C`, in experiment [1], the cell count stood at 757. In addition, the inhibition in experiment [1] was -7.8% (inactive); in experiment [3] it was -43.7% (inactive); in experiment [7], 14.6% (inactive); in [8], 12.4% (inactive). Moreover, in experiment [2], the inhibition of aggregation is -14.5% (inactive). The nuclei count in [2] stood at 122%; in experiment [3], 110%. For the same molecule, the fluorescence slope in experiment [4] is -0.639 (inactive). Further, the NADPH fluorescence slope in [5] is 4.8e-05 (inactive). For the same molecule, the slope in experiment [6] was 0.00623 (inactive).

In the case of `CN(C)c1cccc(C(=O)OCC(=O)NCc2ccco2)c1`, the cell count in [1] came to 806. Moreover, the inhibition is -12.9% (inactive) in [1], 9.6% (inactive) in experiment [3], 10.8% (inactive) in [7] and 5.69% (inactive) in [8]. The inhibition of aggregation in experiment [2] is 5.8% (inactive). In addition, the nuclei count is 85.3% in experiment [2] and 97.5% in experiment [3]. Besides, the fluorescence slope in experiment [4] was -0.603 (inactive). The NADPH fluorescence slope in experiment [5] was 3e-05 (inactive). The slope in experiment [6] is 0.0074 (inactive).

Take `c1cc(C(c2nnnn2C2CCCC2)N2CCOCC2)ccn1` (stereo unspecified): the cell count in experiment [1] is 392. The inhibition is -7.3% (inactive) in experiment [1], 38.6% (inactive) in [3], 18.3% (inactive) in experiment [7] and 21.2% (inactive) in [8]. Further, the inhibition of aggregation in [2] is 27.3% (inactive). The figures for the nuclei count in experiment [2] and in experiment [3] were 78.3% and 97.3%, respectively. Also, the fluorescence slope in experiment [4] was -0.522 (inactive). Further, in experiment [5], the NADPH fluorescence slope was 2.4e-05 (inactive). In addition, the slope in [6] is 0.00524 (inactive).

Regarding `COCCn1c(CN2CCN(c3ccccc3F)CC2)nc2c1c(=O)n(C)c(=O)n2C`, the cell count in experiment [1] turned out to be 609. For the same molecule, the inhibition in [1] is -5.2% (inactive); in experiment [3] it was 2.6% (inactive); in experiment [7], -11.5% (inactive); in experiment [8], -9.11% (inactive). Further, the inhibition of aggregation in experiment [2] was 0.1% (inactive). Further, the results for the nuclei count in experiment [2] and in experiment [3] were 92.3% and 90.2%, respectively. Further, the fluorescence slope in experiment [4] is -0.61 (inactive). Besides, in experiment [5], the NADPH fluorescence slope is -2.3e-05 (inactive). For the same molecule, the slope in experiment [6] is 0.00711 (inactive).

On to `CCCNC(=O)C1CC(=O)N(c2ccc(OCC(=O)Nc3cc(C)cc(C)c3)cc2)C1` (stereo unspecified), for which the cell count in experiment [1] amounted to 591. For the same molecule, the inhibition was -6.2% (inactive) in experiment [1], -6.3% (inactive) in [3], -3.19% (inactive) in experiment [7] and 27.9% (inactive) in experiment [8]. Besides, the inhibition of aggregation in experiment [2] was -2.7% (inactive). The figures for the nuclei count in experiment [2] and in experiment [3] were 104% and 114%, respectively. For the same molecule, the fluorescence slope in experiment [4] was -0.562 (inactive). Besides, in [5], the NADPH fluorescence slope is -4e-05 (inactive). Further, the slope in experiment [6] was 0.00634 (inactive).

Consider `C(#Cc1ccccc1)Cn1nnc2ccccc21`, for which the cell count in experiment [1] was 288. Also, the inhibition in experiment [1] is 18% (inactive); in experiment [3] it was -5% (inactive); in [7] it was -41.6% (inactive); in experiment [8], -170% (inactive). The inhibition of aggregation in experiment [2] is 11.6% (inactive). Further, the nuclei count was found to be 73.2% in [2] and 103% in experiment [3]. Moreover, the fluorescence slope in [4] was -0.336 (inactive). Moreover, the NADPH fluorescence slope in [5] was -2.1e-05 (inactive). The slope in experiment [6] is 0.00582 (inactive).

As for `COc1ccc(-n2c(COc3cccc(C)c3)nnc2SCC(=O)NCc2ccco2)cc1`, in [1], the cell count stood at 707. Besides, the inhibition was -6.3% (inactive) in experiment [1], -54.8% (inactive) in [3], -3.09% (inactive) in experiment [7] and 10.9% (inactive) in [8]. Moreover, the inhibition of aggregation in experiment [2] was 5.1% (inactive). Further, the nuclei count in experiment [2] and in [3] was 100% each time. The fluorescence slope in experiment [4] was -0.596 (inactive). Moreover, the NADPH fluorescence slope in experiment [5] was -6.6e-05 (inactive). Moreover, the slope in experiment [6] is 0.00613 (inactive).

With `Cn1c(=O)c2c(nc(CN3CCN(c4ccccc4F)CC3)n2CCN2CCOCC2)n(C)c1=O`, the cell count in [1] was 317. The inhibition in [1] was -6.9% (inactive); in experiment [3] it was -26.9% (inactive); in experiment [7], 17.6% (inactive); in experiment [8], 17.1% (inactive). In addition, in experiment [2], the inhibition of aggregation was 13.3% (inactive). Further, the nuclei count in experiment [2] turned out to be 114%; in [3], 107%. Besides, in [4], the fluorescence slope was -0.288 (inactive). Also, in [5], the NADPH fluorescence slope is -2.7e-05 (inactive). In experiment [6], the slope was 0.00647 (inactive).

As to `CN1C(=O)c2oc3ccccc3c(=O)c2C1c1ccccn1` (stereo unspecified), in experiment [1], the cell count is 404. In addition, the inhibition is 5.4% (inactive) in experiment [1], -28.5% (inactive) in experiment [3], 18% (inactive) in experiment [7] and 12% (inactive) in [8]. Also, the inhibition of aggregation in [2] was -16.4% (inactive). The nuclei count in experiment [2] was 106%; in experiment [3] it was 87.5%. Also, the fluorescence slope in experiment [4] is -0.437 (inactive). Besides, in experiment [5], the NADPH fluorescence slope is -4.2e-05 (inactive). Besides, the slope in experiment [6] was 0.00452 (inactive). For the same molecule, the call in [9] was inactive.

With `CCOC(=O)Cc1csc(NC(=O)CSc2nnc(C3CC3)n2C)n1`, the cell count in [1] worked out at 670. The inhibition in [1] was -11.2% (inactive); in experiment [3] it was 18.1% (inactive); in experiment [7], 10.5% (inactive); in [8], 17.5% (inactive). For the same molecule, the inhibition of aggregation in experiment [2] was 2.2% (inactive). In addition, the nuclei count in experiment [2] is 110%; in [3] it was 102%. Also, the fluorescence slope in [4] is -0.265 (inactive). The NADPH fluorescence slope in [5] was -5.6e-05 (inactive). Moreover, the slope in [6] is 0.0044 (inactive).

Turning to `COc1ccc(C(NC(C)=O)c2ccc3cccnc3c2O)c(OC)c1` (stereo unspecified), the cell count in [1] was 444. Further, the inhibition was 2.1% (inactive) in [1], 23.6% (inactive) in experiment [3], -12.8% (inactive) in experiment [7] and 61.9% (active) in experiment [8]. The inhibition of aggregation in experiment [2] is -3% (inactive). Moreover, the nuclei count in [2] was found to be 90.6%; in [3], 111%. For the same molecule, in [4], the fluorescence slope is -0.37 (inactive). Besides, the NADPH fluorescence slope in experiment [5] is -5.8e-05 (inactive). For the same molecule, the slope in experiment [6] was 0.00602 (inactive). For the same molecule, the result in experiment [9] was inactive.
